According to PMC3355519 (Journal of Medicinal Chemistry, 2012):

Assays:
[1] = tested on: HIV-1 protease D30N/N88D double mutant; settings: cited from earlier work
[2] = biological target: HIV-1 PRI47V (Human immunodeficiency virus type 1 group M subtype B, UniProt P04585, C555A/C583A/I535V/L521I/L551I/Q495K); assay: HIV-1 protease inhibition, fluorogenic p2/NC substrate, I47V mutant; format: biochemical
Method in brief: (§1)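 Recombinant HIV-1 protease (HXB2) carried stabilising substitutions Q7K, L33I, L63I, C67A and C95A, plus the point mutation introduced by site-directed mutagenesis. It was expressed in E. coli BL21(DE3) and purified from inclusion bodies. Enzyme (12-45 nM final) was preincubated 5 min at 37 °C with test compound or DMSO in 0.1 M MES pH 5.6, 0.4 M NaCl, 1 mM EDTA, 5% glycerol. Abz-Thr-Ile-Nle-p-nitro-Phe-Gln-Arg-NH2 started the reaction, read 5 min at ex 340/em 420 nm. Ki = (IC50 − [E]/2)/(1 + [S]/Km).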

[3] = biological target: HIV-1 PRV82A (Human immunodeficiency virus type 1 group M subtype B, UniProt P04585, C555A/C583A/L521I/L551I/Q495K/V570A); assay: HIV-1 protease inhibition, fluorogenic p2/NC substrate, V82A mutant; format: biochemical; settings: PRV82A vs PRWT
Method in brief: as §1

[4] = tested on: HIV-1LAI; settings: against HIV-1LAI; cited from earlier work

Structure (SMILES)	increase of Ki value compared to wild-type [1]	Ki ([2]; Ki, PRI47V, pH 5.6, 37 °C)	change in the inhibition constant vs wild-type ([2]; PRI47V vs PRWT)	change in the inhibition constant vs wild-type [3]	selectivity index (CC50/EC50) [4]
Cc1c(O)cccc1C(=O)N[C@@H](CSc1ccccc1)[C@H](O)CN1C[C@H]2CCCC[C@H]2C[C@H]1C(=O)NC(C)(C)C [NFV, nelfinavir]	260 fold				
COc1ccc(S(=O)(=O)N(C[C@H]2CCC(=O)N2)C[C@@H](O)[C@H](Cc2ccccc2)NC(=O)O[C@@H]2C[C@@H]3CCO[C@@H]3C2)cc1 [Compound 1]		400 pM	less than 2 fold	less than 2 fold	> 3,600
